E-sel inducer: induces E-selectin expression in human endothelial cells. P16581. HUVEC E-selectin immunofluorescence imaging; normalized: neutral wells 0, TNF-alpha wells 100. activation, % at 7.58 µM. 260,000 tested, 0.37% active. AID 686992;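 active = mean E-selectin-positive cell signal at least 10% of the positive control, reached in at least 60% of replicates, without over 20% cell loss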
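Test system: HUVEC; input: 3,000 HUVEC/well; measured by: immunofluorescence imaging; read-out: % PE-positive cells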
SIRT5 inh: sirtuin-5 (human) deacylase inhibition; Q9NXA8; Purified SirT5, succinyl-peptide AMC, trypsin-coupled fluorescence; inhibition, % at 15 µM; 330,000 tested, 1.1% active; AID 652115; in the data active = inhibition above about 15%
Target sequence (Q9NXA8 whole entry, looked up): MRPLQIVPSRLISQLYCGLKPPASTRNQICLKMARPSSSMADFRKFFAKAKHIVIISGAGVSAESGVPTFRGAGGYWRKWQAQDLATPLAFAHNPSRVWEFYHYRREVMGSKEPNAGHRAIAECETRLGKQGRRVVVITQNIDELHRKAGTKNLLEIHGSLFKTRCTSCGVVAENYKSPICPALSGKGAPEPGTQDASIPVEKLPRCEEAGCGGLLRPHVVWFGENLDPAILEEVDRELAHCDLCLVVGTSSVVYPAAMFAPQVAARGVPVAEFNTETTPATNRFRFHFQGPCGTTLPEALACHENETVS
miR122 inh: miR-122 inhibition in Huh7 cells. Huh7 miR-122 Renilla luciferase sensor, 48 h; neutral wells = 0, positive control = 100. activation (reporter increase), % at 12.5 µM. 340,000 tested, 0.3% active;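 active = mean replicate activation score at least 90 and every replicate individually at or above 90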;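 note: higher luciferase means less miR-122 activity so hits act as miR-122 inhibitors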
FGF22 binding: shifts melting point of recombinant human FGF22; recombinant FGF22 thermal shift, SYPRO orange fluorescence; percent of sucrose octasulfate shift, DMSO zero; activity (Tm shift, normalised), % at 9.99 µM; 340,000 tested, 1.5% active; AID 651658;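 active = mean Tm shift, scaled 0 neutral to 100 positive control, at about 1.3% or above, every replicate too, limit read from the data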
S100A4 MyoIIA: blocks human S100A4 binding to myosin IIA peptide | P26447 | S100A4/TAMRA-MyoIIA peptide fluorescence polarization | inhibition, % at 10.7 µM | 360,000 tested, 0.14% active | AID 652163;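 active = mean inhibition of at least 70% across replicates, with every replicate also reaching that level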
Target sequence (P26447 whole entry, looked up): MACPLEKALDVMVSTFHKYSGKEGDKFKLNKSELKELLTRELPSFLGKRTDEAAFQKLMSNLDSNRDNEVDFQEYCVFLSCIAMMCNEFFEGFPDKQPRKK
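Material: S100A4 monomer (human). Medium: Calcium-containing HEPES buffer, pH 7.2. Probe or stimulus: labelled myosin peptide probe, 5 nM. Compound dosing: one concentration per compound. Timing: polarization read 5 min after assay mix addition, stable 5–60 min. Benchmarks: DMSO as neutral control, TFP as positive control.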
Active calls of the source: *; · = no result given; [ ] = another dose, or the depositor's remark. An excerpt weighted towards active compounds, which were near 2.5% of everything screened.

SMILES	E-sel inducer	SIRT5 inh	miR122 inh	FGF22 binding	S100A4 MyoIIA
O=C(O)CNC(=O)c1ccccc1F	·	·	-9.1	·	·
Cc1ccc(S(=O)(=O)Oc2ccc(/C=N/N=C3/NC(=O)C(CC(=O)O)S3)cc2)cc1 (stereo not given)	·	28.4*	-2.9	0.1	-1.7
CN(C)C(=O)c1cc(C(=O)c2ccccc2Br)c[nH]1	0.0	-4.4	-4.3	-0.2	1.0
COCc1cc(C)nc(SCc2nc3ccccc3c(=O)[nH]2)c1C#N	3.1	-3.1	-0.2	43.1*	0.1
COc1ccc(CN2C(=O)C(CC(=O)NCCc3ccccn3)CC(C(=O)N(C)C)=C2C)cc1 (stereo not given)	-1.0	0.9	-3.6	-0.2	7.7
Cc1cc(C)c(C(=O)COC(=O)CNC(=O)c2ccccc2C)c(C)c1	0.8	0.6	·	-0.2	111.2*
C[C@H](CO)N1C[C@H](C)[C@H](CN(C)C(=O)Nc2ccc(C(F)(F)F)cc2)OCCCC[C@H](C)Oc2ccc(NC(=O)Nc3ccc4c(c3)OCO4)cc2C1=O	0.7	15.1*	8.1[16.7 µM]	0.2	-16.8
COc1ccc(S(=O)(=O)Nc2ccc3c(c2)CC(=O)N([C@@H](C)CO)C[C@@H](C)[C@H](CN(C)C(=O)Nc2ccc(F)cc2)O3)cc1	-9.6	·	-3.8[16.7 µM]	0.0	·
COc1ccc(C(NC(=O)c2ccco2)c2ccc(OC)c(OC)c2)cc1 (stereo not given)	·	·	-6.3	·	·
O=C(C[C@@H]1C=C[C@H](NC(=O)Nc2cc(F)ccc2F)[C@H](CO)O1)Nc1ccccc1	0.5	1.7	·	0.5	-10.6
Cc1ccc(S(=O)(=O)N(C)C[C@@H]2OCCCC[C@@H](C)Oc3ccc(NS(=O)(=O)c4ccc(Cl)cc4)cc3C(=O)N([C@@H](C)CO)C[C@H]2C)cc1	-0.2	24.6*	-11.9[16.7 µM]	0.1	-17.6
CO[C@@H]1CN(C)C(=O)c2cc(NC(=O)C3CC3)ccc2OC[C@H](C)N(C(C)=O)C[C@@H]1C	0.1	1.6	·	-0.3	3.3
Cc1cc(Br)ccc1SCC(=O)OC/C(O)=C(\C#N)c1nc2ccccc2[nH]1	·	21.2*	·	·	15.1
COc1ccc(Br)cc1S(=O)(=O)NCc1ccccc1	·	·	38.2	·	·
O=S(=O)(c1ccc(OCC2CO2)cc1)c1ccc(OCC2CO2)cc1 (stereo not given)	·	-2.4	·	43.5*	5.3
Cc1ccc(S(=O)(=O)N2CCOCC2)cc1C(=O)NC1CCCC1	31.2*	-0.3	-6.4	-0.2	-12.8
COc1cc(C2C3=C(COC3=O)Oc3cc4c(cc32)OCO4)cc(OC)c1OC(C)=O (stereo not given)	1.6	1.6	100.9*	0.0	-2.4
O=C(Nc1ccccc1)C1CCCN1C(=O)Nc1ccccc1[N+](=O)[O-] (stereo not given)	·	-1.5	·	0.3	1.3
C[C@@H]1CN([C@H](C)CO)C(=O)CCCn2cc(nn2)CO[C@H]1CN(C)Cc1ccccc1C(=O)O	0.1	-2.0	-4.8[16.7 µM]	0.1	-1.5
C/C=C/c1cnc2c(c1)C(=O)N([C@H](C)CO)C[C@H](C)[C@H](CN(C)C(=O)Nc1ccc(C(F)(F)F)cc1)O2	-0.2	2.0	-8.5[16.7 µM]	-0.2	5.5
COc1ccc2c3c(n(C)c2c1)[C@H](CO)N(Cc1ccccc1OC)CC31CN(CC2CCOCC2)C1	-0.3	·	·	·	·
Cc1c(C(=O)OCc2ccccc2)[nH]c2c1C(=O)CC(c1ccco1)C2 (stereo not given)	·	·	139.3*	·	·
C[C@H](CO)N1C[C@H](C)[C@@H](CN(C)C(=O)NC2CCCCC2)Oc2cc(C#Cc3ccc(F)cc3)ccc2S1(=O)=O	-3.5	17.6*	2.8[16.7 µM]	-0.3	1.8
O=C(CN1CCOCC1)NCC[C@H]1CC[C@@H](NS(=O)(=O)c2ccc(Cl)cc2)[C@@H](CO)O1	0.7	32.3*	·	-0.3	4.8
Cc1nc(NC(=O)CCl)sc1C(=O)N(C)C	-0.9	-6.4	·	43.3*	-8.9
C[C@@H]1CN([C@H](C)CO)C(=O)c2cc(NS(=O)(=O)c3ccc(F)cc3)ccc2O[C@@H](C)CCCCO[C@H]1CN(C)S(=O)(=O)c1ccc(Cl)cc1	·	0.0	-6.0[16.7 µM]	0.2	3.0
NS(=O)(=O)c1ccc(N/C=C\C(=O)c2ccncc2)cc1	·	0.7	·	43.0*	4.6
C/C=C/c1ccc([C@H]2[C@@H](CO)N(C(=O)Nc3ccccc3F)[C@H]2C#N)cc1	1.2	4.4	·	-0.4	89.3*

High-throughput results: PubChem BioAssay, Broad Institute
